Experimental data from ChEMBL document CHEMBL4000160, “Wasabisides A-E, Lignan Glycosides from the Roots of Wasabia japonica” (J Nat Prod, 2016).
Blank lines part the entries; values can stand above or below the molecule they belong to.

How the values were obtained:
BV-2 = assay: Antineuroinflammatory activity in mouse BV2 cells assessed as inhibition of LPS-induced nitric oxide production after 24 hrs by Griess assay; type: functional, cell-based; conditions: BV-2, 24 h
Summary of the method: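 BV2 microglia seeded at 4 × 10^4 cells/well, exposed with or without graded compound concentrations, stimulated with LPS 100 ng/mL for 24 h. Nitrite in medium measured by mixing supernatant 1:1 with Griess reagent (0.1% N-1-naphthylethylenediamine, 1% sulfanilamide, 5% phosphoric acid), absorbance read at 570 nm after 10 min against sodium nitrite standard curve. NG-monomethyl-L-arginine positive control.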

[1] = Cytotoxicity against rat C6 cells assessed as cell viability at 20 uM by MTT assay relative to control; type: cell-based; conditions: read-out: Activity
Summary of the method: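 C6 glioma cells seeded 1 × 10^5 cells/well, treated 24 h later in serum-free DMEM with 20 μM compound for 24 h; viability by MTT assay, expressed as % of untreated control. Mean ± SD of three independent experiments.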

SK-OV-3 = assay: Cytotoxicity against human SKOV3 cells after 48 hrs by SRB assay; type: functional, cell-based; conditions: SK-OV-3, 48 h
Summary of the method: (§1)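 Human tumor lines from ATCC, maintained at Korea Research Institute of Chemical Technology; cytotoxicity determined by sulforhodamine B (SRB) method, reported as IC50.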

C6 = assay: Induction of nerve growth factor secretion in rat C6 cells at 20 uM after 24 hrs by ELISA relative to control; type: functional
Summary of the method: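 C6 glioma cells (Korean Cell Line Bank) seeded 1 × 10^5 cells/well; after 24 h switched to serum-free DMEM with 20 μM compound for 24 h. NGF in conditioned medium quantified by ELISA, given as % of untreated control (100%). 6-Shogaol positive control; mean ± SD of three independent experiments.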

SK-MEL-2 = assay: Cytotoxicity against human SK-MEL-2 cells after 48 hrs by SRB assay; type: functional, cell-based; conditions: SK-MEL-2, 48 h; summary of the method: as §1
BT-549 = assay: Cytotoxicity against human BT549 cells after 48 hrs by SRB assay; type: functional, cell-based; conditions: BT-549, 48 h; summary of the method: as §1
A549 = assay: Cytotoxicity against human A549 cells after 48 hrs by SRB assay; type: functional, cell-based; conditions: A549, 48 h; summary of the method: as §1

Compound: COc1cc(C[C@@H]2C(=O)OC[C@H]2[C@@H](O)c2cc(OC)c(O[C@@H]3O[C@H](CO)[C@@H](O)[C@H](O)[C@H]3O)c(OC)c2)ccc1O
IC50 (BV-2): > 50 µM
viability at 20 µM [1]: 102%
IC50 (SK-OV-3): > 10 µM
Activity (C6): 99.4%
IC50 (SK-MEL-2): > 10 µM
IC50 (BT-549): > 10 µM
IC50 (A549): > 10 µM

Compound: COc1cc(C[C@@H]2C(=O)OC[C@H]2[C@@H](O)c2ccc(O[C@@H]3O[C@H](CO)[C@@H](O)[C@H](O)[C@H]3O)c(OC)c2)ccc1O
IC50 (BV-2): > 50 µM
viability at 20 µM [1]: 98.2%
IC50 (SK-OV-3): > 10 µM
Activity (C6): 103.3%
IC50 (SK-MEL-2): > 10 µM
IC50 (BT-549): > 10 µM
IC50 (A549): > 10 µM

Compound: COc1cc(C[C@H]2C(=O)OC[C@@H]2C(=O)c2ccc(O[C@@H]3O[C@H](CO)[C@@H](O)[C@H](O)[C@H]3O)c(OC)c2)ccc1O
IC50 (BV-2): > 50 µM
viability at 20 µM [1]: 101%
IC50 (SK-OV-3): > 10 µM
Activity (C6): 122.1%
IC50 (SK-MEL-2): > 10 µM
IC50 (BT-549): > 10 µM
IC50 (A549): > 10 µM

Compound: COc1cc([C@H](O)[C@@H]2COC(=O)[C@H]2Cc2ccc(O[C@@H]3O[C@H](CO)[C@@H](O)[C@H](O)[C@H]3O)c(OC)c2)ccc1O
IC50 (BV-2): > 50 µM
viability at 20 µM [1]: 102%
IC50 (SK-OV-3): > 10 µM
Activity (C6): 104.3%
IC50 (SK-MEL-2): > 10 µM
IC50 (BT-549): > 10 µM
IC50 (A549): > 10 µM

Compound: COc1cc(C[C@@H]2C(=O)OC[C@H]2[C@@H](O[C@@H]2O[C@H](CO)[C@@H](O)[C@H](O)[C@H]2O)c2ccc(O)c(OC)c2)ccc1O
IC50 (BV-2): > 50 µM
viability at 20 µM [1]: 100%
IC50 (SK-OV-3): > 10 µM
Activity (C6): 150.7%
IC50 (SK-MEL-2): > 10 µM
IC50 (BT-549): > 10 µM
IC50 (A549): > 10 µM

Compound: CCCCC/C=C/C(=O)CCc1ccc(O)c(OC)c1 [SHOGAOL]
viability at 20 µM [1]: 115%
Activity (C6): 165.7%

Now from value to molecule, other results behind:

IC50 (BV-2): > 50 µM
Compound: O=C(O)c1ccccc1 [BENZOIC ACID]
viability at 20 µM [1]: 96.4%
IC50 (SK-OV-3): > 10 µM
Activity (C6): 114.5%
IC50 (SK-MEL-2): > 10 µM
IC50 (BT-549): > 10 µM
IC50 (A549): > 10 µM

IC50 (BV-2): > 50 µM
Compound: O=C(O)/C=C/c1ccc(O)cc1 [COUMARIC ACID]
viability at 20 µM [1]: 198%
IC50 (SK-OV-3): > 10 µM
Activity (C6): 129.2%
IC50 (SK-MEL-2): > 10 µM
IC50 (BT-549): 10 µM
IC50 (A549): > 10 µM

IC50 (BV-2): > 50 µM
Compound: COc1cc(/C=C/C(=O)O)ccc1O [FERULATE]
viability at 20 µM [1]: 95%
IC50 (SK-OV-3): > 10 µM
Activity (C6): 110.7%
IC50 (SK-MEL-2): > 10 µM
IC50 (BT-549): > 10 µM
IC50 (A549): > 10 µM

IC50 (BV-2): > 50 µM
Compound: COc1cc(C(=O)O)cc(OC)c1O [SYRINGIC ACID]
viability at 20 µM [1]: 95.9%
IC50 (SK-OV-3): > 10 µM
Activity (C6): 125.5%
IC50 (SK-MEL-2): > 10 µM
IC50 (BT-549): > 10 µM
IC50 (A549): > 10 µM

IC50 (BV-2): 17.6 µM
Compound: CNC(=N)NCCC[C@H](N)C(=O)O [TILARGININE]
